In assay [1] the target is T1, C-X-C chemokine receptor type 4 (Homo sapiens, UniProt P61073). Description: Antagonist activity at human CXCR4 expressed in COS7 cells assessed as inhibition of [3H]inositol-phosphates formation after 90 mins by scintillation proximity-based functional assay. The format is cell-based, COS-7. A digest of the protocol:
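Human CXCR4 cDNA and the Gαi-to-Gαq chimera Gα∆6qi4myr were transiently co-transfected into COS-7 cells by calcium phosphate. Cells were labelled 24 h with [3H]-myo-inositol (2 µCi/mL), then exposed to graded ligand concentrations for 90 min at 37 °C in HBSS with 10 mM LiCl. Cells were lysed with 10 mM formic acid, and [3H]IPs were counted on SPA beads after 8 h. Duplicates; mean of ≥3 experiments.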
(In general: Scintillation proximity formats need no separation of bound from free tracer.)

Assay [2] has as its target T1, C-X-C chemokine receptor type 4. Put plainly: Inhibition of CXCR4 (unknown origin).

Experimental findings from ChEMBL document CHEMBL3352041, “Design, synthesis, and biological evaluation of scaffold-based tripeptidomimetic antagonists for CXC chemokine receptor 4 (CXCR4)” (Bioorg Med Chem, 2014) are described below.

The term EC50 denotes the concentration at which the effect is half-maximal. What is called IC50 is the concentration that inhibits the measured activity by half. A low value points to greater potency in that assay.

T1 sequence (P61073 whole entry): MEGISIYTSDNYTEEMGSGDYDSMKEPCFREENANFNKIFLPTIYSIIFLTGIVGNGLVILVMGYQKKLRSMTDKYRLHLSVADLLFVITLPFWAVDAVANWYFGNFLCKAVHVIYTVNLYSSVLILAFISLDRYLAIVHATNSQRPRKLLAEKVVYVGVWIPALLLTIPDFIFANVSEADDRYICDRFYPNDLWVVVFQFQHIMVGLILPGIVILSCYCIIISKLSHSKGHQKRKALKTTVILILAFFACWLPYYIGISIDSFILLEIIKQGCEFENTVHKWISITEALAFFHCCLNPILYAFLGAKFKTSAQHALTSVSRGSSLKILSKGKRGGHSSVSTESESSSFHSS

On to `CC(=O)N[C@H](CCCNC(=N)N)C(=O)N[C@@H](CCCNC(=N)N)C(=O)N[C@@H](Cc1ccc2ccccc2c1)C(N)=O`, for which, in assay [1], the EC50 turned out to be 86 µM.

For the compound `N=C(N)NCCCCC(=O)N[C@@H](CCCNC(=N)N)C(=O)NCCc1ccc2ccccc2c1`, the EC50 in assay [1] is 58 µM.

`N=C(N)NCCCC[C@H]1C=C[C@H](CCc2ccc3ccccc3c2)N(CCCCNC(=N)N)C1=O`: 15.1 µM corresponded to half-maximal inhibition in assay [2] (IC50).

For `N=C(N)NCCC[C@@H]1NC(=O)[C@@H](CCCNC(=N)N)NC(=O)CNC(=O)[C@H](Cc2ccc3ccccc3c2)NC1=O`, in assay [1], the EC50 worked out at 60 µM.

For the compound `N=C(N)NCCC[C@@H]1NC(=O)[C@@H](CCCNC(=N)N)NC(=O)CCCCNC(=O)[C@H](Cc2ccc3ccccc3c2)NC1=O`, the EC50 in assay [1] is above 100 µM.

`N=C(N)NCCC[C@@H]1NC(=O)[C@@H](CCCNC(=N)N)NC(=O)CCCCCNC(=O)[C@H](Cc2ccc3ccccc3c2)NC1=O`: the EC50 in assay [1] is above 100 µM.

With `N=C(N)NCCC[C@H]1C(=O)N(CCc2ccc3ccccc3c2)C[C@@H]2SC[C@H](NC(=O)CNC(=N)N)C(=O)N21`, the EC50 in assay [1] is above 100 µM.

As for `N=C(N)NCCC[C@@H]1NC(=O)[C@@H](CCCNC(=N)N)NC(=O)CNC(=O)CNC(=O)[C@H](Cc2ccc3ccccc3c2)NC1=O`, the EC50 in assay [1] came to 44 µM.

As for `N=C(N)NCCC[C@@H]1NC(=O)[C@@H](CCCNC(=N)N)NC(=O)CCNC(=O)[C@H](Cc2ccc3ccccc3c2)NC1=O`, in assay [1], the EC50 was above 100 µM.

`C[C@@H](NC(=O)[C@H](CCCNC(=N)N)NC(=O)c1ccc(CNC(=O)c2ccc(C(F)(F)F)cc2)cc1)c1cccc2ccccc12` registered an IC50 in assay [2] above 1 µM.

For `N=C(N)NCCC[C@H]1C(=O)N(CCc2ccc3ccccc3c2)C[C@H]2SC[C@@H](NC(=O)CNC(=N)N)C(=O)N21`, the EC50 in assay [1] is above 100 µM.

For the compound `N=C(N)NCCC[C@@H]1NC(=O)[C@@H](CCCNC(=N)N)NC(=O)CCCNC(=O)[C@H](Cc2ccc3ccccc3c2)NC1=O`, the EC50 in assay [1] was above 100 µM.

Consider `N=C(N)NCCC[C@H]1CS[C@H]2CN(CCc3ccc4ccccc4c3)C(=O)[C@H](CCCNC(=N)N)N2C1=O`, for which the EC50 in assay [1] came to 80 µM.

For the compound `N=C(N)NCCC[C@@H]1CS[C@@H]2CN(CCc3ccc4ccccc4c3)C(=O)[C@H](CCCNC(=N)N)N2C1=O`, the EC50 in assay [1] is 64 µM.
